Test results: ChEMBL document CHEMBL3046036, “Bioactivity of the fungal metabolite (8R,16R)-(-)-pyrenophorin on graminaceous plants” (J Agric Food Chem, 2005)
Calls of active or inactive are those of the source. The calls are words filed in the database; no cut-off is given here.

What was measured:
[1] = test system: Hordeum vulgare; assay: Inhibition of Hordeum vulgare (barley) seed germination at 20 degC at 90 uM (reference value: 0%); type: functional
[2] = test system: Avena sterilis; assay: Inhibition of Avena sterilis seed germination at 20 degC at 90 uM (reference value: 0%); type: functional
[3] = test system: Avena sterilis; assay: Inhibition of Avena sterilis seed germination at 20 degC at 80 uM (reference value: 0%); type: functional
[4] = test system: Avena sterilis; assay: Phytotoxicity against Avena sterilis root growth at 20 degC and 12 hr photoperiod at 1000 uM; type: organism-based; conditions: in vivo
[5] = test system: Triticum aestivum; assay: Inhibition of Triticum aestivum (wheat) seed germination at 20 degC at 70 uM (reference value: 0%); type: functional
[6] = test system: Avena sativa; assay: Phytotoxicity against Avena sativa root growth at 20 degC and 12 hr photoperiod at 1000 uM; type: organism-based; conditions: in vivo
[7] = test system: Avena sativa; assay: Inhibition of Avena sativa root growth at 20 degC and 12 hr photoperiod at 31 to 50 uM; type: functional, organism-based
How it was run: (§1)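 Pregerminated seeds were exposed in tubes to aqueous metabolite and kept in a growth chamber at 20 °C with a 12-h photoperiod. Main root length was measured after 120 h.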

[8] = test system: Avena sterilis; assay: Inhibition of Avena sterilis seed germination at 20 degC at 200 uM (reference value: 0%); type: functional
[9] = test system: Triticum aestivum; assay: Effect on chlorophyll content in Triticum aestivum (wheat) assessed as chlorophyll dissipation rate at 20 degC and 12 hr photoperiod at 320 uM relative to control; type: ADME, organism-based; conditions: in vivo
How it was run: (§2)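 Leaf sections were treated with 320 µM metabolite and incubated in the dark at 20 °C, with 16 tubes per treatment. Every 12 h, segments from one tube were split into four tubes and extracted in DMSO at 65 °C for 30 min. Extracts were read at A665, tissue was dried at 105 °C and weighed, and chlorophyll was expressed as A665 per g dry weight.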

[10] = test system: Avena fatua; assay: Inhibition of Avena fatua seed germination at 20 degC at 200 uM (reference value: 0%); type: functional
[11] = test system: Hordeum vulgare; assay: Enhancement of Hordeum vulgare (barley) root growth at 20 degC and 12 hr photoperiod at 10 to 30 uM; type: functional, organism-based; how it was run: as §1
[12] = test system: Triticum aestivum; assay: Inhibition of Triticum aestivum (wheat) seed germination at 20 degC at 60 uM (reference value: 0%); type: functional
[13] = test system: Avena fatua; assay: Inhibition of Avena fatua root growth at 20 degC and 12 hr photoperiod at 31 to 50 uM; type: functional, organism-based; how it was run: as §1
[14] = test system: Avena sativa; assay: Inhibition of Avena sativa seed germination at 20 degC at 70 uM (reference value: 0%); type: functional
[15] = test system: Hordeum vulgare; assay: Inhibition of Hordeum vulgare (barley) seed germination at 20 degC at 100 uM (reference value: 0%); type: functional
[16] = test system: Avena fatua; assay: Inhibition of Avena fatua seed germination at 20 degC at 70 uM (reference value: 0%); type: functional
[17] = test system: Hordeum vulgare; assay: Inhibition of Hordeum vulgare (barley) root growth at 20 degC and 12 hr photoperiod at > 51 uM; type: functional, organism-based; how it was run: as §1
[18] = test system: Avena sterilis; assay: Inhibition of Avena sterilis seed germination at 20 degC at 60 uM (reference value: 0%); type: functional
[19] = test system: Avena sterilis; assay: Inhibition of Avena sterilis seed germination at 20 degC at 70 uM (reference value: 0%); type: functional
[20] = test system: Hordeum vulgare; assay: Inhibition of Hordeum vulgare (barley) seed germination at 20 degC at 60 uM (reference value: 0%); type: functional
[21] = test system: Triticum aestivum; assay: Inhibition of Triticum aestivum (wheat) seed germination at 20 degC at 200 uM (reference value: 0%); type: functional
[22] = test system: Avena sterilis; assay: Effect on chlorophyll content in Avena sterilis assessed as chlorophyll dissipation rate at 20 degC and […] at 320 uM relative to control; type: ADME, organism-based; conditions: in vivo; how it was run: as §2
[23] = test system: Triticum aestivum; assay: Inhibition of Triticum aestivum (wheat) seed germination at 20 degC at 90 uM (reference value: 0%); type: functional
[24] = test system: Avena sativa; assay: Inhibition of Avena sativa seed germination at 20 degC at 640 uM (reference value: 0%); type: functional
[25] = test system: Triticum aestivum; assay: Enhancement of Triticum aestivum (wheat) root growth at 20 degC and 12 hr photoperiod at 10 to 30 uM; type: functional, organism-based; how it was run: as §1
[26] = test system: Hordeum vulgare; assay: Inhibition of Hordeum vulgare (barley) seed germination at 20 degC at 80 uM (reference value: 0%); type: functional
[27] = test system: Avena sativa; assay: Inhibition of Avena sativa seed germination at 20 degC at 10 to 50 uM (reference value: 0%); type: functional
[28] = test system: Hordeum vulgare; assay: Inhibition of Hordeum vulgare (barley) seed germination at 20 degC at 200 uM (reference value: 0%); type: functional
[29] = test system: Triticum aestivum; assay: Inhibition of Triticum aestivum (wheat) seed germination at 20 degC at 80 uM (reference value: 0%); type: functional
[30] = test system: Hordeum vulgare; assay: Inhibition of Hordeum vulgare (barley) seed germination at 20 degC at 640 uM (reference value: 0%); type: functional
[31] = test system: Triticum aestivum; assay: Inhibition of Triticum aestivum (wheat) root growth at 20 degC and 12 hr photoperiod at 31 to 50 uM; type: functional, organism-based
[32] = test system: Avena fatua; assay: Inhibition of Avena fatua seed germination at 20 degC at 80 uM (reference value: 0%); type: functional
[33] = test system: Avena sterilis; assay: Inhibition of Avena sterilis root growth at 20 degC and 12 hr photoperiod at 31 to 50 uM; type: functional, organism-based; how it was run: as §1
[34] = test system: Avena sterilis; assay: Inhibition of Avena sterilis seed germination at 20 degC at 10 to 50 uM (reference value: 0%); type: functional
[35] = test system: Triticum aestivum; assay: Phytotoxicity against Triticum aestivum (wheat) root growth at 20 degC and 12 hr photoperiod at 1000 uM; type: organism-based; conditions: in vivo

**Q.** Which results are given for `C[C@@H]1CCC(=O)/C=C/C(=O)O[C@H](C)CCC(=O)/C=C/C(=O)O1` [(8R,16R)-(-)-pyrenophorin]?
**A.** inhibition at 90 µM [1]: 88.2%; inhibition at 90 µM [2]: 89.6%; inhibition at 80 µM [3]: 84.4%; Activity [4]: Non-toxic; inhibition at 70 µM [5]: 67.8%; Activity [6]: Non-toxic; inhibition [7]: inactive; inhibition at 200 µM [8]: 100%; Ratio [9]: 1.4; inhibition at 200 µM [10]: 97.9%; Activity [11]: Active; inhibition at 60 µM [12]: 12.4%; inhibition [13]: inactive; inhibition at 70 µM [14]: 71.5%; inhibition at 100 µM [15]: 95.4%; inhibition at 70 µM [16]: 69.9%; inhibition [17]: Active; inhibition at 60 µM [18]: 15%; inhibition at 70 µM [19]: 68.5%; inhibition at 60 µM [20]: 10.1%; inhibition at 200 µM [21]: 90.6%; Ratio [22]: 1.4; inhibition at 90 µM [23]: 86.2%; inhibition at 640 µM [24]: 100%; Activity [25]: Active; inhibition at 80 µM [26]: 87.7%; inhibition (INH) [27]: 0%; inhibition at 200 µM [28]: 99%; inhibition at 80 µM [29]: 81.4%; inhibition at 640 µM [30]: 100%; inhibition [31]: inactive; inhibition at 80 µM [32]: 82%; inhibition [33]: inactive; inhibition (INH) [34]: 0%; Activity [35]: Non-toxic
